Data set [1] is filed under the species Mus musculus. Put plainly: The in vitro IC50 value was measured for inhibition of lipid autoxidation in mouse heart homogenate. The format is functional. The method, boiled down:
(§1)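 Heart homogenate from untreated mice, diluted in potassium phosphate buffer. Test compound was added at several concentrations before 2 h incubation at 37 °C. The reaction was stopped on ice with HClO4, then heated with thiobarbituric acid at 100 °C for 15 min. TBARS were extracted into n-butanol and read by fluorescence (ex 515 nm, em 553 nm) against a malondialdehyde dimethylacetal standard. IC50 is 50% inhibition of TBARS formation.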

The species named for data set [2] is Mus musculus. As to the kind of experiment: The ex vivo ID50 value was measured for lipid inhibition of autoxidation in mouse heart homogenate. The data set is classed as functional. As to conditions: read-out: ID50 (the source's name). The method, boiled down: (§2)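 Groups of five CD1 mice were dosed subcutaneously, and hearts were excised 1 h later. Frozen hearts were homogenized, diluted in potassium phosphate buffer and incubated at 37 °C for 2 h. The reaction was stopped on ice with HClO4 and centrifuged. The supernatant was heated with thiobarbituric acid at 100 °C for 15 min. TBARS were extracted into n-butanol and read by fluorescence (ex 515 nm, em 553 nm) against a malondialdehyde dimethylacetal standard. ID50 was taken from semilog plots of log dose versus percent of vehicle control, using at least four doses.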

The species entered for data set [3] is Rattus norvegicus. As to the kind of experiment: The IC50 value was measured for inhibition of lipid autoxidation in rat brain homogenate. The data set is classed as functional. Summed up: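 Rat brain homogenate left to autoxidize with test compound present. The read-out is formation of thiobarbituric acid-reactive substances (TBARS). IC50 is the concentration that inhibits TBARS formation by 50%. Values are single or duplicate determinations, or means ± SD.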

A short description of data set [4]: (§3) The reaction rate constant(K) by measuring competition with nitroblue tetrazolium of the superoxide radicals formed by xanthine oxidase/xanthine. The data set is classed as ADME.
Data set [5] in a line: The reaction rate constant (K) by measuring competition with nitroblue tetrazolium of the superoxide radicals formed by xanthine oxidase/xanthine. The data set is classed as ADME.
In data set [6] the test system is Mus musculus. Put plainly: The ex vivo ID50 value was measured for inhibition of lipid autoxidation in mouse heart homogenate 1 hr after subcutaneous administration. The data set is classed as functional. As to conditions: sc, read-out: ID50 (the source's name). The method, boiled down: as §2
The species named for data set [7] is Mus musculus. Put plainly: The ex vivo ID50 value was measured for inhibition of lipid autoxidation in mouse heart homogenate. The data set is classed as functional. As to conditions: read-out: ID50 (the source's name). Summed up:
as §2

Data set [8] can be described thus: as §3. The format is functional.
The species named for data set [9] is Mus musculus. As to the kind of experiment: The in vitro IC50 value was measured for lipid inhibition of autoxidation in mouse heart homogenate. The format is functional. The method, boiled down:
as §1

Take `Cc1c(C)c2c(c(C)c1O)CCC(C)(CC[P+](C)(C)C)O2.[Br-]` (centres undefined): the IC50 in data set [1] was determined as 10 µM; in data set [3] (Rattus norvegicus, Brain) it was 2 µM. In data set [2], the ED50 turned out to be 8 µmol/kg. The molecule further displayed a K in data set [4] of 24000 M⁻¹ s⁻¹.
`Cc1c(C)c2c(c(C)c1O)CC[C@@](C)(CC[N+](C)(C)C)O2.Cc1ccc(S(=O)(=O)[O-])cc1` yielded a concentration for half-maximal inhibition (IC50) in data set [3] (Rattus norvegicus, Brain) of 2.3 µM. Further, the K in data set [5] was found to be 21000 M⁻¹ s⁻¹.
In turn, `Cc1c(C)c2c(c(C)c1O)CC[C@](C)(CCN(C)C)O2` registered an IC50 in data set [3] (Rattus norvegicus, Brain) of 1 µM.
In data set [3], `Cc1c(C)c2c(c(C)c1O)CCC(C)(C(=O)O)O2` (centres undefined) [TROLOX] showed an IC50 of 14 µM. Moreover, the K in data set [5] worked out at 20000 M⁻¹ s⁻¹.
Consider `Cc1c(C)c2c(c(C)c1O)CC[C@](C)(CC(=O)[N-][N+](C)(C)C)O2`, for which, in [3] (Rattus norvegicus, Brain), the IC50 was 8 µM.
In data set [3] (Rattus norvegicus, Brain), `CCCCCCCCCCCCCCCCCCOC1=C(O)[C@@H](C(O)CO)OC1=O` (some centres undefined) yielded an IC50 of 6 µM. Moreover, in data set [4], the K amounted to 21000 M⁻¹ s⁻¹.
With `C[N+](C)(C)CC(O)C1OC(=O)C(O)=C1[O-]` (centres undefined), the half-inhibitory concentration (IC50) in [3] (Rattus norvegicus, Brain) is above 200 µM. Besides, the K in data set [5] was determined as 600000 M⁻¹ s⁻¹.
`Cc1c(C)c2c(c(C)c1O)CCC(C)(CC[N+](C)(C)C)O2.Cc1ccc(S(=O)(=O)[O-])cc1` (centres undefined): the IC50 in data set [1] stood at 19 µM; in [3] (Rattus norvegicus, Brain) it was 2.6 µM. Besides, the ED50 in [6] was 11 µmol/kg. The K in data set [5] worked out at 24000 M⁻¹ s⁻¹.
For `Cc1c(C)c2c(c(C)c1O)CC[C@@](C)(CC[S+](C)C)O2`, in data set [3] (Rattus norvegicus, Brain), it took 2 µM to reach half-maximal inhibition (IC50).
For the molecule `CC[P+](CC)(CC)CCC1(C)CCc2c(C)c(O)c(C)c(C)c2O1.[Br-]` (centres undefined), the concentration for half-maximal inhibition (IC50) was 10 µM in [1] and 2 µM in data set [3] (Rattus norvegicus, Brain). Besides, the ED50 in data set [2] was determined as 7 µmol/kg. Also, the K in data set [4] was 22000 M⁻¹ s⁻¹.
In data set [3] (Rattus norvegicus, Brain), `Cc1c(C)c2c(c(C)c1O)CC[C@@](C)(CC(=O)[N-][N+](C)(C)C)O2` showed an IC50 of 9 µM.
As for `Cc1c(C)c2c(c(C)c1O)CCC(C)(C(=O)[N-][N+](C)(C)C)O2` (centres undefined), in [3] (Rattus norvegicus, Brain), the half-maximal inhibitory concentration (IC50) is 14 µM.
The molecule `Cc1c(C)c2c(c(C)c1O)CCC(C)(CCN(C)C)O2` (centres undefined) yielded an IC50 in data set [1] of 19 µM. The ED50 in data set [7] was above 150 µmol/kg. This molecule displayed a K in data set [5] of 27000 M⁻¹ s⁻¹.
Regarding `CCCCCCCCCCCCCCCCCCOC1=C([O-])C(C(O)C[N+](C)(C)C)OC1=O` (centres undefined), the half-maximal inhibitory concentration (IC50) in [3] (Rattus norvegicus, Brain) was above 20 µM.
In the case of `O=C1O[C@H]([C@@H](O)CO)C(O)=C1O`, the K in data set [8] amounted to 350000 M⁻¹ s⁻¹.
In data set [3] (Rattus norvegicus, Brain), `Cc1c(C)c2c(c(C)c1O)CC[C@](C)(CC(=O)O)O2` showed an IC50 of 14 µM.
In the case of `Cc1c(C)c2c(c(C)c1O)CCC(C)(CC[S+](C)C)O2.Cc1ccc(S(=O)(=O)[O-])cc1` (centres undefined), the IC50 in data set [1] was 7 µM; in [3] (Rattus norvegicus, Brain), 2 µM. Also, the ED50 in [2] worked out at 6 µmol/kg. The same molecule yielded a K in [4] of 21000 M⁻¹ s⁻¹.
In data set [3] (Rattus norvegicus, Brain), `Cc1c(C)c2c(c(C)c1O)CC[C@](C)(CC[S+](C)C)O2` showed an IC50 of 2 µM.
Molecule `Cc1c(C)c2c(c(C)c1O)CC[C@](C)(CC[P+](C)(C)C)O2` returned an IC50 in [3] (Rattus norvegicus, Brain) of 2 µM.
For the molecule `Cc1c(C)c2c(c(C)c1O)CC[C@@](C)(CCN(C)C)O2`, in data set [3] (Rattus norvegicus, Brain), half-maximal inhibition (IC50) was put at 1 µM.
With `Cc1c(C)c2c(c(C)c1O)CC[C@@](C)(CC(=O)O)O2`, the IC50 in data set [3] (Rattus norvegicus, Brain) is 17 µM.
On to `CSCCC1(C)CCc2c(C)c(O)c(C)c(C)c2O1` (centres undefined), for which the ED50 in data set [2] is above 150 µmol/kg. The half-maximal inhibitory concentration (IC50) in data set [3] (Rattus norvegicus, Brain) amounted to 3 µM; in data set [9], 18 µM. In data set [5], this molecule came in with a K of 800 M⁻¹ s⁻¹.
In data set [3] (Rattus norvegicus, Brain), `Cc1c(C)c2c(c(C)c1O)CC[C@](C)(CC[N+](C)(C)C)O2.Cc1ccc(S(=O)(=O)[O-])cc1` registered an IC50 of 2.2 µM. The molecule also had a K in data set [5] of 18000 M⁻¹ s⁻¹.
`Cc1c(C)c2c(c(C)c1O)CC[C@@](C)(CCC[C@H](C)CCC[C@H](C)CCCC(C)C)O2` [alpha-TOCHOPHEROL] had an IC50 in data set [3] (Rattus norvegicus, Brain) of 14 µM.
For the molecule `Cc1c(C)c2c(c(C)c1O)CCC(C)(CC(=O)[N-][N+](C)(C)C)O2` (centres undefined), the 50% inhibitory concentration (IC50) in data set [3] (Rattus norvegicus, Brain) was 6 µM. Besides, the K in data set [4] amounted to 28000 M⁻¹ s⁻¹.
`Cc1c(C)c2c(c(C)c1O)CC[C@@](C)(CC[P+](C)(C)C)O2` had an IC50 in data set [3] (Rattus norvegicus, Brain) of 2 µM. In other words, the single-digit micromolar range.

A word on the IC50: it is the concentration that inhibits the measured activity by half. A low value points to greater potency in that assay.

The values above are taken from ChEMBL document CHEMBL1128484, “Cardioselective ammonium, phosphonium, and sulfonium analogues of alpha-tocopherol and ascorbic acid that inhibit in vitro and ex vivo lipid peroxidation and scavenge superoxide radicals” (J Med Chem, 1995).
